Results published in the EternaBench riboswitch data.

Test system: MS2 coat protein
Assay: apparent Kd, MS2 coat protein; higher = weaker binding; RNA-MaP array; FMN 200 µM where present
Procedure, shortened: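 The apparent Kd is the median of filtered binding-curve fits, one per cluster, to green signal normalised to red-channel RNA signal and control-cluster median Fmax. The clusters were on Illumina sequencing chips, and stalled E. coli RNA polymerase had transcribed the designs on them. Titration used SNAP-549-labelled MS2 coat protein from 0.7 or 1.5 nM, doubling to 3 µM, without and then with constant ligand, in 100 mM Tris-HCl pH 7.5, 80 mM KCl, 4 mM MgCl2, BSA, DTT, yeast tRNA and Tween-20.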

[1] = designed as: OFF switch for flavin mononucleotide, no ligand
[2] = ligand present: flavin mononucleotide, designed as: OFF switch for flavin mononucleotide
[3] = designed as: ON switch for flavin mononucleotide, no ligand
[4] = ligand present: flavin mononucleotide, designed as: ON switch for flavin mononucleotide

Sequence	apparent Kd [1] [µM]	apparent Kd [2] [µM]	apparent Kd [3] [µM]	apparent Kd [4] [µM]
GGAUCGAAUGUGAGGAUAUGCAGGUCCUUGGAUCUGCAGAAGGCACAUGAGGAUCACCCAUGUGACCAAGAUCC	0.05	0.548	–	–
UUGUACAUAGGAUAUAGUUGUUUGUACAUGAGGAUCACCCAUGUUAUGUAUGUUUUGCUUCUAGAAGGAUGUUGUU	0.0332	0.0244	–	–
GCGAUUUUGUAAGGAUAUACACGAGUUUUAAGUGUAGAAGGUGCUUACAUGAGGAUCACCCAUGUAUAAAUGUAUAAUAGUCGC	–	–	0.00914	0.00818
CGGAGGUCAGGAUAUGCAUGGCGGGACUUGCGUCGUGGCGUGCAGAAGGGACAUGAGGAUCACCCAUGUGGAGA	0.0832	0.259	–	–
ACGGUUGGGACAGGAUAUGUAACCGGGAUUCUAGUUUCGUCCGUGACAUGAGGAUCACCCAUGUUACAGAAGGGUUCUAAAUCG	0.189	0.234	–	–
GCGGAGAUACAGAAGGGAUAGGCCCUGGGCUAGUCAGGAUAUGUACGACGCAUCGUACAUGAGGAUCACCCAUGUAGCCGCUUG	–	–	0.278	0.189
CAUUAAUUCAUUAUAGUUAUUAUACAGGAUAUGUUACAUGAGGAUCACCCAUGUAUUCAUGGUAAACAGAAGGGUAAUACUAGU	0.0111	0.0158	–	–
CGGUGCUGAGGAUAUACAUGAGGAUCACCCAUGUGUGCCAGCUAGCUGACUGGCGCUUGUAGAAGGCAGUACUG	0.0121	0.0244	–	–
AAGAAGUUAGGAUAUGCUGCUCGUCACAAAAGUGAUGAGUAGCAGAAGGAACAUGAGGAUCACCCAUGUAAAGA	0.0323	0.0229	–	–
UUAUUUAUGCAAGGAUAUCAAUUAUAUAGACGUCCUACAUGAGGAUCACCCAUGUUUAGUUUUUUUGAGAAGGUGCAUUGUCGG	–	–	0.0431	0.0311
GGAUAGGAUAGAGGAUAUACGUGCUAGAGAUACUAGCAAAAUUUCCUCACAUGAGGAUCACCCAUGUAGAAGGCUGUCCUAUCG	0.0106	0.193	–	–
UCGUACAUUCGAGGAUAUCGGUGAUAAAUAAUACGAGAAGGCGAUUGUGGGAAUAACGCCUUAGACAUGAGGAUCACCCAUGUA	–	–	0.0724	0.0626
AGGAGACAUGAGGAUCACCCAUGUGCACGUGGAGGAGGAUAUGCUAGUAGAAGAUAGAAUGCAGAAGGCCUAAGAA	–	–	0.0729	0.0848
GGAUAGGACAGAGGAUAUACCGAUAGGAGAUACUAUCGACUAUUCCUCACAUGAGGAUCACCCAUGUAGAAGGCUGUCCUAUCG	0.0169	0.0581	–	–
GCUAAGAAAGGAUAUACACCGGUGAGCCGCUGAUUUCAGCAACAUGAGGAUCACCCAUGUAGAAGGUUUAUGGG	0.367	0.11	–	–
ACCUUACAUGAGGAUCACCCAUGUCAGGAUAUCUCGGGCGACCGAGGGCCGGCCGCCCAGAGAAGGGACGAGGA	0.0125	0.0139	–	–
ACGGUGGUCACAGGAUAUCCGGCCCGCGUGCCUGGAGAAGGGUGACUCAGAACCACAUGAGGAUCACCCAUGUGCCUUGCCGUA	–	–	0.0921	0.0319
UUUUGAAAGUGAGGAUAUGACAUGAGGAUCACCCAUGUAAAGGGAGUUGAAUAUAUAGAAAGAUAUCAGAAGGCACAAAUGUUU	0.178	0.497	–	–
UCAGGCUUCGAGAAGGACAUGAGGAUCACCCAUGUGCGUGUAAAACAGCCAAAAGGCUGCAUCAUGUAGGAUAUCGGAGUCUGC	0.279	0.192	–	–
GUAUCGUGAGGAUAUCAUGAUUGACUUUUGUUUUGUCAGCGUGAGAAGGCACAUGAGGAUCACCCAUGUGAUUA	0.0223	0.0529	–	–
UUUAUAAAUUAGAAGGCGAGAUGAAUUACAAUAGACAUGAGGAUCACCCAUGUGUAUUCAUGUCUUGAGGAUAUAGUCAUAUAU	–	–	0.118	0.0582
UCGUUAUAUGAAGGAUAUACUUAACAUGAGGAUCACCCAUGUGGUGUUGUGAGUGAGUGAGUUUAGUAGAAGGUCAAUUCUUUU	0.212	0.214	–	–
AAAACAUGAGGAUCACCCAUGUAAAGAUCAGUUAAUAGAGGUGAGGAUAUACGAACUUAAAGGUAGUAGAAGGCACUGGGUACA	–	–	0.0359	0.03
CAGGUAGCUACAGGAUAUACACAGCUCAGUAAACUGAGCAAAAGAACUACAUGAGGAUCACCCAUGUAGAAGGGUAGCUGCCUG	0.0168	0.0188	–	–
GACGGUGAUGUAGGAUAUACGCUGGAAUACAGCGUAGAAGGACAUGAGGAUCACCCAUGUAAAGUGUCUCUAAAUAACACCGUC	0.0215	0.0473	–	–
AGGAGAAAUGUAGGAUAUGGGCGGGCAUAUGGGCAAAGCGCAUAUGCCCGCCCAGAAGGACAUGAGGAUCACCCAUGUUUCCCU	0.0132	0.0111	–	–
GGAAAACAUGAGGAUCACCCAUGUGAGGAUAUCGAUGUCCAGAGAGAGGUGCGGGACUCGAGAAGGCACUUGGA	0.0445	0.0874	–	–
AAUAAACACACAGGAUAUAGCAUCGUCGUUGCGAACUUAGCGACGUCGAUGCUAGAAGGGUGAAAACAUGAGGAUCACCCAUGU	–	–	0.0809	0.0201
